Reference: paper PMC3064480 (Molecular bioSystems, 2010)
“Also recorded” adds a separate entry of the source. Ends that are not written are not given here.

Assays:
[1] = tested on: TGF-β responsive SBE(CAGA)12-luciferase reporter, Mv1Lu cells; assay: Reporter gene assay, SBE; type: cell-based, mink; details: 10 μM SB-431542; 10 pM TGF-β1
Summary of the method: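 Mv1Lu cells stably carrying the SBE(CAGA)12-Luc reporter were grown in DMEM with 10% FBS. About 4000 cells were plated and left to attach overnight. Medium was changed to DMEM with 0.2% FBS 4 h before treatment. Cells received TGF-β1, TGF-β1 with serial dilutions of test peptide, or peptide alone, with untreated cells as control, in triplicate. After 18-24 h, Bright-Glo luminescence was normalised to cell number by CellTiter-Glo.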

[2] = tested on: BMPR-IA-ED; assay: SPR, BMPR-IA-ED; type: binding, human; details: verification of immobilized receptor activity
Summary of the method: (§1)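 In a separate run, recombinant human β-glycan-ED (residues 21-781), BMPR-IA-ED (Gln24-Arg152, Fc chimera) and ActRII-ED (Ser25-Pro134, Fc chimera) were amine-coupled on a CM5 chip to about 1600, 3300 and 4300 RU. Serial dilutions of peptide-bearing dendrimer in HBS, within 2.9 nM–6 μM, were injected for 5 min with 5 min dissociation at 10 μL/min. Reference subtraction and HCl regeneration were used.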

[3] = tested on: ActRII-ED; assay: SPR, ActRII-ED; type: binding, human; details: verification of immobilized receptor activity
Summary of the method: as §1

[4] = target: T1, TβRI-ED (Homo sapiens, UniProt P36897); assay: competition ELISA; type: binding
T1 sequence (P36897 25-125): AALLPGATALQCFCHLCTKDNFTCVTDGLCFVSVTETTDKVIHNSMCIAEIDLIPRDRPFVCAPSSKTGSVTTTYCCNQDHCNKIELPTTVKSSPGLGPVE
Summary of the method: (§2)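 Equimolar TβRI-ED (residues 1-101, 1.0 μg) or TβRII-ED (1-137, 1.5 μg), E. coli-expressed and refolded, was coated at 4 °C for 12 h. For Kd, M13 phage clones at various concentrations were bound for 1 h at room temperature in 2% BSA/PBS/0.5% Tween 20, with BSA wells as control. For IC50, fixed phage near its apparent Kd was mixed with varying peptide. Read-out was anti-M13-HRP, then ABTS/H2O2 for 30 min and A405; mean ± SD.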

[5] = target: T2, TβRII-ED (residues 1-137) (Homo sapiens, UniProt P37173); assay: competition ELISA; type: binding
Summary of the method: as §2

[6] = target: T3, TβRI-ED (residues 7-91) (Homo sapiens, UniProt P36897); assay: SPR, TβRI-ED; type: binding; details: TGF-β1 41 pM to 30 nM
T3 sequence (P36897 31-115): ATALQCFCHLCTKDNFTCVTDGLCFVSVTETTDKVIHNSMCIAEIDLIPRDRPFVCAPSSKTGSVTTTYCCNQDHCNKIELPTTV
Summary of the method: (§3)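 CM5 chip with HBS (pH 7.4) running buffer. TβRI-ED (residues 7-91), TβRII-ED (1-137) and endoglin-ED (26-586) were amine-coupled (EDC/NHS) from 20 μg/mL in 10 mM NaOAc pH 5.0 to about 3600, 1900 and 7300 RU, then blocked with ethanolamine. The protein-free reference signal was subtracted. Surfaces were regenerated with 100 mM HCl for 30 s.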

[7] = target: T2, TβRII-ED (residues 1-137); assay: SPR, TβRII-ED; type: binding
Summary of the method: as §3

[8] = target: monomeric TβRII-ED; details: previous SPR studies; cited from earlier work
[9] = target: artificially dimerized TβRII-ED; details: previous SPR studies; cited from earlier work
[10] = target: TβRII; details: read-out: Kd (binding to two copies of TβRII); approximate (~) range; cited from earlier work
[11] = tested on: TβRI-ED; details: TGF-β alone; cited from earlier work

Compound: NC(=O)c1ccc(-c2nc(-c3ccc4c(c3)OCO4)c(-c3ccccn3)[nH]2)cc1 [SB-431542]
- inhibition of TGF-β-induced luciferase gene expression [1]: completely blocked; also recorded: inhibited TGF-β regulated luciferase gene expression

Compound: BMP-4: known ligand of BMPR-IA and ActRII
- binding of BMP-4 [2]: ability to bind BMP-4
- binding of BMP-4 [3]: ability to bind BMP-4

Compound: LTGKNFPMFHRN [Pep1]
- IC50 [4]: 110 µM
- Kd [4]: ~10 µM
- IC50 [5]: 156 µM
- Kd [5]: ~10 µM

Compound: MHRMPSFLPTTL [Pep2]
- IC50 [4]: 256 µM
- Kd [4]: ~10 µM
- IC50 [5]: 274 µM
- Kd [5]: ~10 µM

Compound: TGF-β1: Recombinant human TGF-β1, disulfide-linked homodimer growth factor
- binding to TβRI-ED surface [6]: did not bind detectably; also recorded: no observable affinity
- Kd ([7]; read-out: apparent Kd, TGF-β1 41 pM to 30 nM, dose dependent SPR responses, surface a mixture of monomeric and dimeric receptor): ~0.0014 µM
- Kd [8]: ~0.1 µM
- Kd [9]: ~5 pM
- Kd [10]: 0.005 to 0.03 nM

Compound: TGF-β3: TGF-β isoform 3
- Kd [10]: 0.005 to 0.03 nM

Compound: TGF-β: transforming growth factor β, generic wording; TGF-β1 in the authors' own experiments
- saturating concentration ([7]; binding to TβRII-ED, SPR): 10 nM
- affinity for TβRI-ED [11]: weak affinity
